TRPC4 potent: allosterically enhances the mouse TRPC4 cation channel; B-score at 10 µM; AID 2227; actives 0.42% (n = 310,000); HEK293 TRPC4beta/mu-opioid, DAMGO EC20, Fluo-4 Ca2+ flux; stronger effect = higher value;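 active = B-score of calcium response area above 5 SD of library B-scores, with initial fluorescence ratio within 5 SD of library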
TRPC4 block: TRPC4 (mouse) channel inhibition. actives 0.39% (n = 300,000). HEK293 TRPC4beta/mu-opioid, DAMGO-evoked Fluo4 calcium flux; stronger effect = lower value. B-score at 10 µM;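 active = B-score over 3 SD under the library average, no early fluorescence shift, positive overall ratio signal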
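Assay system: TRPC4beta/mu-opioid receptor HEK293 cell line; compound dosing: single concentration per test compound; detection: Fluo4 Ca2+ flux fluorescence; evaluation: per-well B score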
TRPC6 inhibitor: inhibitors of mouse TRPC6 channel | HEK293-TRPC6, membrane potential dye, ACh-evoked depolarization; stronger effect = lower value | B-score at 10 µM | actives 1.1% (n = 310,000) | Q61143;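 active = B-score under library mean minus 3 SD, initial fluorescence not abnormally high, positive integrated signal ratio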;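 also: B-score derived from integrated fluorescence ratio over the kinetic read; more negative B-score means stronger inhibition of depolarization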
TRPC6 activator: mouse TRPC6 channel activation; B-score at 10 µM; actives 0.13% (n = 310,000); HEK293-TRPC6 membrane potential dye fluorescence; stronger effect = higher value; Q61143;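 active = B-score of the integrated fluorescence ratio above library mean plus 3 SD, and starting fluorescence ratio within library mean plus 5 SD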;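 also: higher score means more depolarization so channel activation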
TRPC4 act: TRPC4 (mouse) channel activation | Q9QUQ5 | AID 2237 | B-score at 10 µM | HEK293 TRPC4beta/mu-opioid, Fluo4 calcium fluorescence; stronger effect = higher value | actives 0.49% (n = 310,000);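 active = B-score above 5 SD of library B-scores, and initial fluorescence ratio not above library mean plus 5 SD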;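 also: positive B-score marks a calcium rise read as TRPC4 activation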
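Technique: kinetic Fluo4 calcium fluorescence; Test system: TRPC4beta and mu-opioid receptor HEK293 stable cells; Measure: B-scored integrated calcium fluorescence ratio; Benchmarks: low control buffer alone, high control maximal DAMGO; Schedule: 45 min room-temperature Fluo4 loading, 110 s read.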
TRPC4 sel inh 2: second selectivity test of TRPC6 inhibitors: effect on mouse TRPC4; shares compounds with TRPC6 inhibitor; HEK293 TRPC4/MOR, membrane potential dye fluorescence; channel activated by saturating DAMGO dose; inhibition, % at 10 µM; actives 42% (n = 920); AID 2776;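 active = compounds whose fluorescence signal differed from control wells by over 3 SD, either direction, in both duplicate plates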
TRPC4 spec: selectivity of TRPC6 inhibitors: effect on mouse TRPC4 | shares compounds with TRPC6 inhibitor | HEK293 TRPC4/mu-opioid, membrane potential fluorescence | activity change, negative = inhibition, % at 10 µM | actives 61% (n = 920);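 active = rise or fall in signal beyond 3 SD of buffer-only wells in both replicate plates, either sign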;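 also: integrated kinetic ratio of fluorescence range over baseline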
HEK293 MPD ctr 2-1: parental HEK293 nonspecific activity of TRPC6 inhibitors, second screen; shares compounds with TRPC6 inhibitor; parental HEK293 membrane potential dye fluorescence; maximal acetylcholine challenge after compound addition; signal change vs control, % at 10 µM; actives 31% (n = 920);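 active = membrane potential signal moving either way by over 3 SD of the maximum-effect control, in both duplicate plates, meaning non-specific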
HEK293 MPD ctr-1: parental HEK293 nonspecific activity of TRPC6 inhibitors | shares compounds with TRPC6 inhibitor | parental HEK293 membrane potential dye fluorescence | membrane potential signal change, % at 10 µM | actives 60% (n = 920);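 active = membrane potential signal shifting up or down by more than 3 SD of buffer-only wells, on both duplicate plates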
HEK293 MPD ctr-2: parental HEK293 nonspecific activity of TRPC6 modulators | actives 51% (n = 2,400) | shares compounds with TRPC6 inhibitor | membrane potential dye fluorescence | membrane potential signal change, % at 10 µM;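 active = membrane potential signal moves up or down beyond 5 SD from buffer-only wells, on both duplicate plates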
HEK293 MPD ctr 2-2: parental HEK293 nonspecific activity of TRPC6 modulators, second screen. shares compounds with TRPC6 inhibitor. membrane potential dye fluorescence; after compound, maximal acetylcholine stimulation. inhibition, % at 10 µM. actives 14% (n = 2,400). AID 488926;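 active = membrane potential signal drops by more than 5 SD from the mean control signal, in both duplicate plates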
TRPC4 ctr mod: selectivity of TRPC6 modulators against mouse TRPC4 | shares compounds with TRPC6 inhibitor | HEK293 TRPC4/mu-opioid, membrane potential fluorescence | percent change from control (negative = decrease, positive = increase), % at 10 µM | actives 69% (n = 2,400);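 active = membrane potential signal moved up or down beyond 5 SD of buffer control wells, in both duplicate plates, actives on both sides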
TRPC4/MOR inh 2: second selectivity test of TRPC6 modulators against mouse TRPC4; actives 55% (n = 2,400); shares compounds with TRPC6 inhibitor; HEK293 TRPC4/mu-opioid, membrane potential dye fluorescence; stimulated with maximal-effect DAMGO; AID 488928; inhibition, % at 10 µM;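 active = drop in membrane potential signal beyond 5 SD of the control wells in both duplicate plates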;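 also: TRPC4 counter screen for TRPC6 hits run under conditions tuned for TRPC6 not TRPC4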
TRPC6 block conf: confirmation of mouse TRPC6 inhibitors. shares compounds with TRPC6 inhibitor. HEK293-TRPC6, membrane potential dye, ACh-evoked depolarization. inhibition, % at 10 µM. actives 43% (n = 3,300). AID 488960;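 active = fluorescence ratio falls more than 5 SD below the full-stimulation control mean, in both duplicate runs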;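 also: integrated fluorescence ratio of peak minus minimum over baseline after agonist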
TRPC6 act conf: confirmation of mouse TRPC6 activators. shares compounds with TRPC6 inhibitor. HEK293-TRPC6 membrane potential dye fluorescence, FDSS. activation, % at 10 µM. actives 11% (n = 2,800);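 active = ratio signal rise beyond 5 SD above unstimulated control wells' mean, seen in both duplicate runs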
A number is an active result; 0 = inactive; - = no result shown. Shown are actives, neighbours in structure and some others; about 2.3% of the full set was active somewhere.

SMILES | TRPC4 potent | TRPC4 block | TRPC6 inhibitor | TRPC6 activator | TRPC4 act | HEK293 MPD ctr-2 | HEK293 MPD ctr 2-2 | TRPC4 ctr mod | TRPC4/MOR inh 2 | TRPC6 block conf | TRPC6 act conf | others
CC(=O)Nc1ccc(NC(=O)CCCc2ccccc2)cc1 | 0 | 0 | 0 | 0 | 0 | - | - | - | - | - | -
O=C(NCc1ccco1)c1ccc2c(c1)S(=O)(=O)c1ccccc1C2=O | 0 | 0 | 0 | 0 | 0 | - | - | - | - | - | -
COc1ccc(S(=O)(=O)NC(C)C(=O)Nc2ccc3c(c2)OCCO3)cc1OC (stereo not drawn) | 0 | 0 | -6.1 | 0 | 0 | 0 | 0 | 0 | 0 | 0 | 0
Nc1c2c(nc3ccn(Cc4ccccc4)c(=O)c13)CCC2 | 0 | 0 | -7.5 | 0 | 0 | - | - | - | - | 73% | 0 | TRPC4 sel inh 2=72%;TRPC4 spec=-22%;HEK293 MPD ctr 2-1=-10%;HEK293 MPD ctr-1=-353%
CCOC(=O)c1c(NC(=O)c2ccc(S(=O)(=O)N(C)CC3CCCO3)cc2)sc2c1CCN(C)C2 (stereo not drawn) | 0 | 0 | -5.24 | 0 | 0 | 167.0% | 0 | -29.5% | 0 | 0 | 0
COCC(=O)NNC(=S)Nc1cccc(C)c1C | 0 | 0 | 0 | 0 | 0 | - | - | - | - | - | -
S=C1NCCNC(=S)NCCOCCOCCOCCN1 | 0 | 0 | 0 | 0 | 0 | - | - | - | - | - | -
CCOC(=O)c1c(C)n(C)c2ccc(O)c(CN3CCN(C)CC3)c12 | 0 | 0 | 0 | 0 | 0 | - | - | - | - | - | -
CN1CCCN=C1COC(=O)C(O)(c1ccccc1)C1CCCCC1 (stereo not drawn) | 0 | 0 | -7 | 0 | 0 | - | - | - | - | 91% | 0 | TRPC4 sel inh 2=0;TRPC4 spec=0.2%;HEK293 MPD ctr 2-1=36%;HEK293 MPD ctr-1=0
COC(=O)c1ccc(S(=O)(=O)N2CCN(C)CC2)n1C | 0 | 0 | 0 | 0 | 0 | - | - | - | - | - | -
Cc1cc(C)c2nc(C)cc(Nc3ccc(C(=O)N(C)C)cc3)c2c1 | 0 | 0 | -5.37 | 0 | 0 | -114.5% | 0 | -22.5% | 0 | 0 | 0
CN(C)CCNS(=O)(=O)c1ccc(N2CCN(c3ccc(F)cc3)CC2)c([N+](=O)[O-])c1 | 0 | 0 | -7 | 0 | 0 | - | - | - | - | 52% | 0 | TRPC4 sel inh 2=40%;TRPC4 spec=-14%;HEK293 MPD ctr 2-1=0;HEK293 MPD ctr-1=-278%
CCCCn1c(NCc2ccc3c(c2)OCO3)nc2ccccc21 | 0 | 0 | -5.2 | 0 | 0 | 0 | 0 | 0 | 88% | 40% | 0
COc1cc2c(cc1OC)C(C)N(C(=O)[C@@H](NC(=O)c1ccccc1)C(C)C)CC2 (stereo partly drawn) | 0 | 0 | 0 | 0 | 0 | - | - | - | - | - | -
CC1CCc2nc(NC(=O)CN3CCN(c4ccccc4)CC3)sc2C1 (stereo not drawn) | 0 | 0 | 0 | 0 | 0 | - | - | - | - | - | -
CC(=O)c1cn(-c2ccc(Cl)cc2)c(=O)n(Cc2ccc(F)cc2)c1=O | 0 | 0 | 0 | 0 | 0 | - | - | - | - | - | -

Source: PubChem BioAssay
